Shown is part of a subset that was picked to be rich in hits.
INS promoter act: TRM-6 insulin promoter activation. TRM-6 cells (human fetal islet line), insulin promoter eGFP reporter, imaging; plate-scaled: unstimulated 0, stimulated control 100. activation, % at 2 µM. actives 0.81% (n = 130,000);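 active means activation at 2 µM above a set limit, confirmed on inspection of the cell images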;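 further: share of cells whose green reporter signal exceeds an intensity cutoff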
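Assay system: TRM-6 human fetal islet cells, insulin promoter–eGFP reporter; Also added: 0.75 µM tamoxifen as reporter inducer; Schedule: 15 h tamoxifen pre-treatment, 48 h compound treatment at 37 °C; Signal: fixed-cell fluorescence microscopy, eGFP plus Hoechst; Read-out: percent activation from GFP-positive cell fraction; Control set: stimulated and unstimulated wells.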
Each line names hits and unclear results; the compound was inactive in the other large screens.

O=C(Cc1ccccc1)NCC1CCCO1 (centres undefined)	none
Cc1ccc(NC(=S)NC(NC(=O)c2ccccc2C)C(Cl)(Cl)Cl)c(C)c1 (centres undefined)	none
CC1=CC(C)(C)N(C(=O)C(C)N2C(=O)c3ccccc3C2=O)c2ccc(C)cc21 (centres undefined)	none
Clc1ccc2c(c1)C(N1CCNCC1)Cc1ccccc1S2 (centres undefined)	INS promoter act 507
Cc1ccccc1NC1(C#N)C(=O)Nc2ccccc21 (centres undefined)	none
O=C1CCC([N+](=O)[O-])C(c2ccccc2Cl)N1 (centres undefined)	INS promoter act 79
Cc1ccc(S(=O)(=O)N2CCN(C(=O)COc3ccc(NC(=O)c4ccco4)cc3)CC2)cc1	none
N#CCCn1c(C2CCCCC2)nc2ccccc21	none
Cc1ccc(C(=O)O)cc1-c1ccc(C=C2C(=O)c3ccccc3C2=O)o1	none
CCCCNC(=O)C1CC(c2ccccc2[N+](=O)[O-])=NO1 (centres undefined)	INS promoter act 161
C=CCN1C(=O)c2cccc3c(N4CCCCC4)ccc(c23)C1=O	INS promoter act 669
CC1=C(C(=O)OCc2ccccc2)C(c2cccnc2)n2nnnc2N1 (centres undefined)	none
Cc1ccc(Oc2ncccc2COC(=O)Nc2ccccc2C)cc1	INS promoter act 369
CCN1CCN(S(=O)(=O)c2ccc(Br)s2)CC1	none
Cc1cc(C(=O)COC(=O)CCc2nc3ccccc3s2)c(C)n1C	INS promoter act 78
CC(Sc1nc(-c2ccc(F)cc2)cs1)C(=O)Nc1ccc(Cl)cn1 (centres undefined)	none
COc1ccc(CC(=O)Nc2c3c(nn2-c2ccccc2C)CS(=O)C3)cc1 (centres undefined)	INS promoter act 456
Cc1cc(C)c(NC(=O)C2CCN(c3cnccn3)CC2)c(C)c1	INS promoter act 481.3
O=C(CSc1nnc(-c2ccncc2)n1-c1ccc(Cl)cc1)NCc1cccs1	none
OCCCc1n[nH]c(=S)n1-c1ccccc1	none
CCN(C(=O)c1ccc(C)c(Br)c1)c1ccccc1	none
Cc1ccc(C(=O)C(C(=O)/C=C/c2ccccc2)=C2SCCCS2)cc1	none
CCC1CCCCN1C(=S)Nc1ccc(OC(F)F)cc1 (centres undefined)	none
O=c1cc(/N=C/c2coc3c(ccc4ccccc43)c2=O)[nH]c(=S)[nH]1	none
Cc1cc(C(=O)CCl)c(C)n1CCc1ccc(F)cc1	none
COc1ccc(NC(=O)CSc2n[nH]c(N)n2)cc1OC	INS promoter act 332
COC(=O)COc1ccc(-c2ccc(F)cc2)cc1C=O	INS promoter act 450
CCc1nc2sc3c(c2c(=O)o1)CCCC3	none
CCN1CCN(S(=O)(=O)c2ccc(Cl)c(C(=O)NC(C)(C)C)c2)CC1	none
COc1ccc(CCNC(=O)/C=C/C(=O)O)cc1	none
Cc1ccc(-n2ncc3c(SCc4ccccc4)ncnc32)cc1	none
O=C1CSC(c2ccccc2)N1CC(O)c1ccc([N+](=O)[O-])cc1 (centres undefined)	none
Cc1nc2sc3c(c2c(=O)n1N)CCC3	none
COc1ccc(C(=O)NC(=S)Nc2ccccc2N2CCOCC2)cc1Br	none
CC(=O)O[C@H]1C[C@@]2(C)[C@@H](C[C@@H](O)[C@H]3[C@@]4(C)CC[C@@H](O)[C@@H](C)C4CC[C@@]32C)/C1=C(\CCC=C(C)C)C(=O)O (some centres undefined)	none
CN(C(=O)CSc1nnnn1-c1ccccc1)C1CCS(=O)(=O)C1 (centres undefined)	none
O=C(Cc1ccc(F)cc1)NCC1CCCO1 (centres undefined)	none
O=C(NCc1ccco1)C1CCCN1S(=O)(=O)c1ccc2ccccc2c1 (centres undefined)	none
COc1ccc(-c2c(C)nn(-c3ccccc3)c2N)cc1	none
Cc1nc(NCCc2ccccc2)c2oc3ccccc3c2n1	none
O=C(CSc1nn(-c2ccccc2)c(=S)s1)Nc1ncccn1	INS promoter act 377
O=C1c2cccnc2C(=O)N1Cc1ccccc1	none
Cn1ncc2c(=O)n(CC(=O)NC34CC5CC(CC(C5)C3)C4)cnc21	none
CCOC(=O)CC(=O)CSc1ncnc2c1cnn2-c1ccccc1	none
Cc1cc(NC(=O)c2c(F)cccc2F)n(-c2nc3ccccc3[nH]2)n1	none
CCNc1nc(Oc2ccc(=O)[nH]n2)nc(SC)n1	none
CC(C)(C)C(=O)NCCc1nc2ccccc2n1CC(=O)c1ccc(Cl)cc1	none
C/C(=N\NC(=O)c1cccc(Cl)c1)c1cccc(NC(=O)C(C)C)c1	none
Cc1ccc(-c2ccc(CCC(=O)O)n2-c2ccc(O)cc2)cc1	none
Cn1cc([N+](=O)[O-])c(C(=O)N/N=C/c2ccc3c(c2)OCO3)n1	none
COc1cc(OC)cc(-c2nnc(SCC(=O)Nc3cc(C)on3)o2)c1	INS promoter act 113
COc1ccc(NC(=O)CSc2nncn2C)cc1OC	none
CCOc1ccccc1Nc1nc2ccccc2n1C(C)C	none
Cc1ccsc1/C=N/N1CCN(C2c3ccccc3-c3ccccc32)CC1	none
O=C(c1c(F)c(F)c(F)c(F)c1F)N1CCN(c2cccc(C(F)(F)F)c2)CC1	none
COc1ccc(C2Nc3ccccc3C(=O)N2c2ccc(C)cc2)cc1Cn1nc(C)c([N+](=O)[O-])c1C (centres undefined)	INS promoter act 129
CCOC(=O)N1CCN(S(=O)(=O)c2ccc(OCC(=O)OC)c(Cl)c2)CC1	none
Cc1cc(C(=O)NCCN2C(=O)S/C(=C\c3cccs3)C2=O)ccc1[N+](=O)[O-]	none
CCCOC(=O)Nc1c(C)cccc1C(C)C	none
O=C1C(Cl)=C(NCC2CCCO2)C(=O)N1CCc1ccccc1 (centres undefined)	INS promoter act 608.3
COC(=O)c1ccc2c(=O)n(CC3CCCO3)c(SCC(=O)NCCc3ccc(S(N)(=O)=O)cc3)nc2c1 (centres undefined)	none
Cc1cccc(N2CCN(Cc3nc(-c4cccc(Oc5ccccc5)c4)oc3C)CC2)n1	none
Cc1ccc2c(CC(=O)NC3CCCc4ccccc43)coc2c1 (centres undefined)	none
COP(C)(=O)c1c(C)nn(-c2ccccc2)c1C (centres undefined)	INS promoter act 84
COc1ccccc1CNC(=O)C1CCCN(S(C)(=O)=O)C1 (centres undefined)	none
COc1ccc(OC)c(CNC(=O)C2CCN(S(C)(=O)=O)CC2)c1	none
CCOc1ccc(-c2nnn(CC(=O)N3CCCC3)n2)cc1OCC	none
CC1(C)OC(C)(C)/C(=C/Nc2ccccc2)C1=O	none
CC(C)(C)C(=O)NC(=S)NNC(=O)C(c1ccccc1)c1ccccc1	none
O=C(NCc1ccc(OC(F)(F)F)cc1)C1CC(c2ccccc2[N+](=O)[O-])=NO1 (centres undefined)	none
O=C(O)/C=C/C(=O)NCCc1ccccc1	INS promoter act 321.4
O=S(=O)(c1cccc(S(=O)(=O)N2CCC(N3CCCCC3)CC2)c1)N1CCOCC1	INS promoter act 631
CCS(=O)(=O)c1ccc2oc(SCC(=O)NC3CCCC(C)C3C)nc2c1 (centres undefined)	INS promoter act 93
O=C(COC(=O)c1cccc(NS(=O)(=O)c2ccc(F)c(F)c2)c1)NC(=O)NC1CCCCC1	none
Cc1cc(C)nc(NC(=O)CSc2nc3ccccc3s2)n1	none
COC(=O)c1cc2sc(Cl)cc2n1CC(=O)NCCC(C)C	none
O=C(C/C=N\OCc1ccc([N+](=O)[O-])cc1)Nc1ccc(F)cc1F	none
COc1ccc(NC(=O)C(=O)N/N=C/c2cc(C)n(-c3cccc(Cl)c3Cl)c2C)c(OC)c1	none
O=C1C(Cl)=C(Nc2ccc(F)cc2)C(=O)N1CCc1ccccc1	none

Source: PubChem
